Screens (PubChem)
Hits are enriched below; roughly 5.9% of the tested compounds scored in any of these assays.
KDM4C inh: inhibitors of human demethylase GASC-1 KDM4C; Q9H3R0; GST-KDM4C 2-372, H3K9me3 peptide, LANCE TR-FRET; inhibition, % at 12.5 µM; hit rate 0.15% among 96,000; AID 720574;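 active = mean replicate inhibition above about 25%, with at least 55% of replicates also reaching it, limit read from the data, passing the limit was not always enough; inconclusive = only one of those two conditions met; inactive = neither condition met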
Target sequence (Q9H3R0 2-372 limits assumed): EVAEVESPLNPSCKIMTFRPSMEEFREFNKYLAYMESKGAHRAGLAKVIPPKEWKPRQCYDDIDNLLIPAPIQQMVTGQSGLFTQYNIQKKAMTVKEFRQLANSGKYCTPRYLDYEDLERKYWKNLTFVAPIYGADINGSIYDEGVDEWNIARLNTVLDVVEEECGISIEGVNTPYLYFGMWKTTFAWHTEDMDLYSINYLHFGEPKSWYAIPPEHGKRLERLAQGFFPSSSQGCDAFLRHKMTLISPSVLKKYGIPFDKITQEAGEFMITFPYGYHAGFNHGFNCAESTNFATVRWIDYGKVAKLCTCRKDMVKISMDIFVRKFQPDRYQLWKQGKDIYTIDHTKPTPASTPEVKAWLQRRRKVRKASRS
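Test system: N-terminal GST-fused human GASC-1 (KDM4C) fragment, residues 2-372; quantity: GASC-1 enzyme at 10 nM final in reaction; dosing: single dose; schedule: 30 min demethylation and 1 h detection at room temperature; signal: LANCE TR-FRET, excitation 340 nm, emissions 618 and 671 nm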
Pf Dd2 growth: inhibitors of Plasmodium falciparum Dd2 growth. P. falciparum Dd2 growth, SYBR Green, 72 h; active compounds read low. activity change, % at 10 µM. hit rate 2.3% among 94,000; in the data active = activity change below about -80%; inconclusive = no clear call, values can overlap the other calls
IDH1 mut inh: IDH1 R132H (human) inhibition. IDH1 R132H reductase, diaphorase/resazurin fluorescence, 60 min. AID 624101. inhibition, % at 10 µM. hit rate 0.18% among 70,000. O75874; in the data active = inhibition above about 34%; inconclusive = no clear call, values can overlap the other calls; inactive = below about 11%
Target sequence (O75874 whole entry R132H): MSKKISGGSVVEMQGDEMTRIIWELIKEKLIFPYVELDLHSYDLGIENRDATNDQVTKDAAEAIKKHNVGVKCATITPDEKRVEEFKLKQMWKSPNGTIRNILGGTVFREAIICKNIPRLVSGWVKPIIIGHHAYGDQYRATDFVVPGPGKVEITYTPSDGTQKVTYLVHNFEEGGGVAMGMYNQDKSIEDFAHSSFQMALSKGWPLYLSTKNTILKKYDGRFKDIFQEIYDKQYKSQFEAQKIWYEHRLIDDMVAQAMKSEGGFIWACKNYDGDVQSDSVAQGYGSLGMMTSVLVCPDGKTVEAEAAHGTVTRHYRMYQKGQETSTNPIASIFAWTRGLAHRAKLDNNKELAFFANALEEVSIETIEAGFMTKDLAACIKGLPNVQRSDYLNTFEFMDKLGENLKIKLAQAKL
T cruzi growth-1: inhibitors of T. cruzi proliferation. AID 624255. hit rate 5.9% among 77,000. T. cruzi beta-gal in NIH3T3, GalScreen luminescence, 90 h. inhibition, % at 8.34 µM;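 active = mean inhibition above about 93%, with at least 55% of replicates each passing it, limit read from the data, passing the limit was not always enough; inconclusive = only one of those two conditions holds; inactive = neither condition holds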
T cruzi growth-2: Trypanosoma cruzi proliferation inhibition; hit rate 72% among 5,600; inhibition, % at 8.35 µM; T. cruzi beta-gal in NIH3T3, GalScreen luminescence, 90 h; shares compounds with T cruzi growth-1; AID 651739;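 active = mean replicate inhibition above about 95% and at least 55% of replicates individually reaching it, limit read from the data; inconclusive = only one of the two criteria is met; inactive = neither criterion is met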
T cruzi growth-3: Trypanosoma cruzi proliferation inhibition; shares compounds with T cruzi growth-1; T. cruzi beta-gal in NIH3T3, GalScreen luminescence, 90 h; inhibition, % at 2.09 µM; hit rate 21% among 5,600;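 active = mean inhibition above about 95%, with at least 55% of replicates also reaching it, limit read from the data; inconclusive = meets just one of the two conditions; inactive = meets neither condition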
3T3 cytotox: kills mouse NIH/3T3 fibroblasts; cytotoxicity (signal decrease), % at 8.35 µM; hit rate 14% among 5,600; shares compounds with T cruzi growth-1; NIH/3T3 viability, CellTiter-Glo ATP luminescence, 90 h;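 active = mean signal decrease across replicates above about 35% based on untreated-well scatter, with enough replicates individually passing, limit read from the data; inconclusive = no rule stated though some were filed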
3T3 cytotox 2: kills mouse NIH/3T3 fibroblasts; shares compounds with T cruzi growth-1; NIH/3T3 viability, CellTiter-Glo ATP luminescence, 90 h; inhibition, % at 24.9 µM; hit rate 56% among 5,600;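 active = mean loss of cell viability signal at or above a set limit, and enough replicates individually reaching it; inconclusive = meets only the mean limit or only the replicate share; inactive = meets neither condition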
Large screens that a line does not name were inactive (follow-up assays come after a bar, where shown).

O=C(C[C@H]1CC[C@H]2[C@@H](COC[C@H](O)CN2Cc2ccc(Oc3ccccc3)cc2)O1)N1CCOCC1	none (no result: IDH1 mut inh)
CC(C)CC#Cc1ccc2c(c1)O[C@H](CN(C)Cc1ccccn1)[C@H](C)CN([C@H](C)CO)S2(=O)=O	T cruzi growth-1 115 | T cruzi growth-2 106 | T cruzi growth-3 inactive | 3T3 cytotox inactive | 3T3 cytotox 2 107
C[C@@H]1CN([C@H](C)CO)C(=O)c2cc(/C=C/c3ccccc3)cnc2O[C@@H]1CN(C)S(=O)(=O)c1ccc(F)cc1	T cruzi growth-1 80 | T cruzi growth-2 105 | T cruzi growth-3 inactive | 3T3 cytotox inactive | 3T3 cytotox 2 51
O=C(CN1CCOCC1)N1CCCCN2[C@@H](CO)[C@H](c3ccc(C#Cc4ccccc4)cc3)[C@@H]2C1	none (no result: IDH1 mut inh)
O=c1c2ccccc2[nH]c(=S)n1CCCN1CCN(Cc2ccccc2)CC1	none (no result: KDM4C inh, Pf Dd2 growth, T cruzi growth-1)
COc1cc(NC(=O)CCN2C(=O)c3ccccc3C2=O)cc(OC)c1	none (no result: KDM4C inh, Pf Dd2 growth, T cruzi growth-1)
O=C(Nc1ccc(F)cc1)N1CCCCN2[C@H](CO)[C@@H](c3ccc(C#CC4CC4)cc3)[C@@H]2C1	T cruzi growth-1 107.8 (no result: IDH1 mut inh) | T cruzi growth-2 112.1 | T cruzi growth-3 inactive | 3T3 cytotox inactive | 3T3 cytotox 2 104.2
CCCNC(=O)[C@@H]1[C@@H](CO)[C@@H]2Cn3c(ccc(C4=CCCC4)c3=O)[C@H]1N2C(C)=O	T cruzi growth-1 105.6 (no result: IDH1 mut inh) | T cruzi growth-2 108.5 | T cruzi growth-3 inactive | 3T3 cytotox inactive | 3T3 cytotox 2 inactive
C[C@H](CO)N1C[C@H](C)[C@H](CN(C)Cc2ccc(C(F)(F)F)cc2)Oc2ccc(NC(=O)Nc3cccc4ccccc34)cc2C1=O	none
O=C(COc1ccc(Cl)cc1Cl)Nc1ccccc1CO	none (no result: KDM4C inh, Pf Dd2 growth, T cruzi growth-1)
COc1ccccc1CC(=O)Nc1ccc(-c2noc(-c3cc(OC)c(OC)c(OC)c3)n2)cc1	none (no result: KDM4C inh, Pf Dd2 growth, T cruzi growth-1)
CCCC#Cc1ccc2c(c1)O[C@@H](CN(C)Cc1cccnc1)[C@H](C)CN([C@H](C)CO)S2(=O)=O	T cruzi growth-1 119.3 | T cruzi growth-2 97.2 | T cruzi growth-3 96.3 | 3T3 cytotox 45.0 | 3T3 cytotox 2 105.0
O=C(O)CCSc1nc(-c2ccccc2)c(-c2ccccc2)[nH]1	none (no result: KDM4C inh, Pf Dd2 growth, T cruzi growth-1)
OC[C@H]1[C@@H](c2ccc(C#CC3CC3)cc2)[C@H]2CN(CCC(F)(F)F)CCCCN21	none (no result: KDM4C inh, IDH1 mut inh)
C[C@@H]1CN([C@@H](C)CO)C(=O)c2cccc(NC(=O)C3CCCCC3)c2O[C@H]1CN(C)Cc1ccc(Oc2ccccc2)cc1	none (no result: IDH1 mut inh)
CO[C@H]1CN(C)C(=O)c2ccc(NC(=O)C3CC3)cc2OC[C@@H](C)N(C(=O)c2ccccn2)C[C@H]1C	T cruzi growth-1 102.1 | T cruzi growth-2 inactive | T cruzi growth-3 inactive | 3T3 cytotox inactive | 3T3 cytotox 2 inactive
OC[C@@H]1[C@@H](c2ccc(-c3ccccc3F)cc2)[C@H]2CN(Cc3cccnc3)CCCCN12	T cruzi growth-1 97 (no result: IDH1 mut inh) | T cruzi growth-2 inactive | T cruzi growth-3 inactive | 3T3 cytotox inconclusive | 3T3 cytotox 2 97
OC[C@@H]1[C@H](c2ccc(-c3ccc(F)cc3)cc2)[C@H]2CN(Cc3ccncc3)CCCCN12	T cruzi growth-1 108 (no result: IDH1 mut inh) | T cruzi growth-2 inactive | T cruzi growth-3 inactive | 3T3 cytotox inconclusive | 3T3 cytotox 2 104
CCCN(C)C[C@H]1OCCCC[C@@H](C)Oc2ccc(NC(=O)C3CCCCC3)cc2C(=O)N([C@@H](C)CO)C[C@H]1C	Pf Dd2 growth -81, T cruzi growth-1 102 (no result: IDH1 mut inh) | T cruzi growth-2 104 | T cruzi growth-3 inactive | 3T3 cytotox inactive | 3T3 cytotox 2 inactive
C[C@H](CO)N1C[C@H](C)[C@H](CN(C)C(=O)CCC(F)(F)F)OCc2cn(nn2)CCCC1=O	none (no result: IDH1 mut inh)
CCS(=O)(=O)N1CCCCN2[C@@H](CO)[C@@H](c3ccc(-c4ccccc4F)cc3)[C@@H]2C1	T cruzi growth-1 106 (no result: IDH1 mut inh) | T cruzi growth-2 inactive | T cruzi growth-3 inactive | 3T3 cytotox inactive | 3T3 cytotox 2 57
O=C(CN1CCOCC1)N1CCCCN2[C@H](CO)[C@@H](c3ccc(C#Cc4ccccc4F)cc3)[C@@H]2C1	none (no result: IDH1 mut inh)
CCS(=O)(=O)N1CCCCN2[C@H](CO)[C@@H](c3ccc(-c4ccccc4F)cc3)[C@@H]2C1	T cruzi growth-1 inconclusive (no result: IDH1 mut inh) | T cruzi growth-2 103 | T cruzi growth-3 inactive | 3T3 cytotox inactive | 3T3 cytotox 2 inactive
COc1ccc(NC(=O)Nc2ccc3c(c2)C(=O)N([C@H](C)CO)C[C@H](C)[C@@H](CN(C)Cc2ccc(Cl)c(Cl)c2)OCCCC[C@H](C)O3)cc1	T cruzi growth-1 123 (no result: IDH1 mut inh) | T cruzi growth-2 inconclusive | T cruzi growth-3 116 | 3T3 cytotox inactive | 3T3 cytotox 2 inactive
C[C@H](CO)N1C[C@H](C)[C@@H](CN(C)Cc2ccc(C(=O)O)cc2)Oc2ncc(C#CCN(C)C)cc2C1=O	none
COc1cccc(S(=O)(=O)N(C)C[C@@H]2Oc3cc(C#CCC(C)C)ccc3S(=O)(=O)N([C@@H](C)CO)C[C@@H]2C)c1	T cruzi growth-1 inconclusive | T cruzi growth-2 inconclusive | T cruzi growth-3 111.6 | 3T3 cytotox inactive | 3T3 cytotox 2 inactive
O=C(CN1CCOCC1)N1CCCCN2[C@H](CO)[C@@H](c3ccc(-c4ccccc4)cc3)[C@H]2C1	none (no result: IDH1 mut inh)
COC(=O)c1cc(NC(=O)CSc2nc(C)cc(C)n2)cc(C(=O)OC)c1	none (no result: KDM4C inh, Pf Dd2 growth, T cruzi growth-1)
O=C(NC[C@H]1N[C@H](CO)[C@@H]1c1ccc(C2=CCCCC2)cc1)c1cccc(F)c1	none (no result: IDH1 mut inh)
N#Cc1ccc(-c2ccc([C@@H]3[C@H](CO)N4CCCCN(S(=O)(=O)c5ccccc5)C[C@@H]34)cc2)cc1	T cruzi growth-1 inconclusive (no result: IDH1 mut inh) | T cruzi growth-2 inactive | T cruzi growth-3 inactive | 3T3 cytotox inactive | 3T3 cytotox 2 43.9
Cn1c(SCC(=O)Nc2ccccc2-c2ccccc2)nnc1-c1ccccn1	none (no result: KDM4C inh, Pf Dd2 growth, T cruzi growth-1)
